Laboratory results taken from ChEMBL document CHEMBL1125140, “Synthesis and in vivo antitumor activity of 2-amino-9H-purine-6-sulfenamide, -sulfinamide, and -sulfonamide and related purine ribonucleosides” (1990).

Assays:
Format in all cases: functional, Mus musculus
L1210 [1] = test: Percentage of L1210 cells killed was determined in L1210 Inoculated mice at a dose of 37 mg/kg after a single treatment
Outline: (§1)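 BDF1 female mice (~18 g) inoculated ip on day 0 with 1 × 10⁶ L1210 leukemia cells. Single ip bolus 24 h later, prepared just before use and given in 0.01 mL/g body weight (mg/kg dose = 10 × solubility in mg/mL; water, or Me₂SO if insoluble). Six mice per group. Percent of viable leukemia cells killed estimated from inoculum size versus life span data.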

L1210 [2] = test: Post inoculation lifespan was determined in L1210 Inoculated mice at a dose of 37 mg/Kg after a single treatment
Outline: (§2)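 BDF1 female mice (~18 g) received 1 × 10⁶ L1210 cells ip on day 0, then one ip bolus at 24 h in 0.01 mL/g (dose = 10 × solubility in mg/mL; water, or Me₂SO if insoluble). Controls got 0.9% NaCl. Six mice per treatment group. %T/C = mean life span of treated / mean life span of controls × 100. Deaths assigned to leukemia or toxicity from timing and necropsy.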

L1210 [3] = test: Percentage of L1210 cells killed was determined in L1210 Inoculated mice at a dose of 22 mg/kg after a single treatment; outline: as §1
L1210 [4] = test: Post inoculation lifespan was determined in L1210 Inoculated mice at a dose of 22 mg/Kg after a single treatment; outline: as §2
L1210 [5] = test: Percentage of L1210 cells killed was determined in L1210 Inoculated mice at a dose of 62 mg/kg after a single treatment; outline: as §1
L1210 [6] = test: Post inoculation lifespan was determined in L1210 Inoculated mice at a dose of 62 mg/Kg; outline: as §2
L1210 [7] = test: Percentage of L1210 cells killed was determined in L1210 Inoculated mice at a dose of 173 mg/kg after a single treatment; outline: as §1
L1210 [8] = test: Post inoculation lifespan was determined in L1210 Inoculated mice at a dose of 173 mg/Kg after a single treatment; outline: as §2
L1210 [9] = test: Percentage of L1210 cells killed was determined in L1210 Inoculated mice at a dose of 13 mg/kg after a single treatment; outline: as §1
L1210 [10] = test: Post inoculation lifespan was determined in L1210 Inoculated mice at a dose of 13 mg/Kg after a single treatment; outline: as §2
L1210 [11] = test: Percentage of L1210 cells killed was determined in L1210 Inoculated mice at a dose of 480 mg/kg after a single treatment; outline: as §1
L1210 [12] = test: Post inoculation lifespan was determined in L1210 Inoculated mice at a dose of 480 mg/Kg after a single treatment; outline: as §2
L1210 [13] = test: Percentage of L1210 cells killed was determined in L1210 Inoculated mice at a dose of 104 mg/kg after a single treatment; outline: as §1
L1210 [14] = test: Post inoculation lifespan was determined in L1210 Inoculated mice at a dose of 104 mg/Kg after a single treatment; outline: as §2
L1210 [15] = test: Percentage of L1210 cells killed was determined in L1210 Inoculated mice at a dose of 8.1 mg/kg after a single treatment; outline: as §1
L1210 [16] = test: Post inoculation lifespan was determined in L1210 Inoculated mice at a dose of 8.1 mg/Kg after a single treatment; outline: as §2
L1210 [17] = test: Post inoculation lifespan was determined in L1210 Inoculated mice at a dose of 62 mg/Kg after a single treatment; outline: as §2
L1210 [18] = test: Post inoculation lifespan was determined in L1210 Inoculated mice at a dose of 104 mg/Kg; outline: as §2

C[C@H]1OC(n2cnc3c(S)nc(N)nc32)[C@H](O)[C@@H]1O (stereo partly specified)
Activity (L1210 [1]): 99.82% | T/C (L1210 [2]): 169%

CC(=O)OC[C@H]1O[C@@H](n2cnc3c([S+](N)[O-])nc(N)nc32)[C@H](OC(C)=O)[C@@H]1OC(C)=O (stereo partly specified)
Activity (L1210 [3]): 0% | T/C (L1210 [4]): 99%

O=S(=O)(F)c1[nH]cnc2ncnc1-2
Activity (L1210 [5]): 73.54% | T/C (L1210 [6]): 115%

OC[C@H]1O[C@@H](n2cnc3c(S)ncnc32)[C@H](O)[C@@H]1O [THIOINOSINE]
Activity (L1210 [7]): 98.36% | T/C (L1210 [8]): 150%

C[C@H]1OC(n2cnc3c(SN)nc(N)nc32)[C@H](O)[C@@H]1O (stereo partly specified)
Activity (L1210 [9]): 95.9% | T/C (L1210 [10]): 136%

C[C@H]1OC(n2cnc3c(S(N)(=O)=O)nc(N)nc32)[C@H](O)[C@@H]1O (stereo partly specified)
Activity (L1210 [11]): 94.38% | T/C (L1210 [12]): 130%

Nc1nc([S+](N)[O-])c2[nH]cnc2n1 (stereo unspecified)
Activity (L1210 [3]): 67.94% | T/C (L1210 [4]): 113%

C[C@H]1OC(n2cnc3c([S+](N)[O-])nc(N)nc32)[C@H](O)[C@@H]1O (stereo partly specified)
Activity (L1210 [13]): 99.87% | T/C (L1210 [14]): 172%

Nc1nc(=S)c2ncn([C@@H]3O[C@H](CO)[C@@H](O)[C@H]3O)c2[nH]1 [THIOGUANOSINE]
Activity (L1210 [15]): 98.41% | T/C (L1210 [16]): 147%

N[S+]([O-])c1ncnc2c1ncn2C1O[C@H](CO)[C@@H](O)[C@H]1O (stereo partly specified)
Activity (L1210 [5]): 70.87% | T/C (L1210 [17]): 114%

NS(=O)(=O)c1[nH]cnc2ncnc1-2
Activity (L1210 [13]): 95.48% | T/C (L1210 [18]): 134%

NSc1[nH]c(N)nc2ncnc1-2
Activity (L1210 [1]): 99.04% | T/C (L1210 [2]): 159%

Nc1nc([S+](N)[O-])c2ncn(C3O[C@H](CO)[C@@H](O)[C@H]3O)c2n1 (stereo partly specified)
Activity (L1210 [7]): 99.8% | T/C (L1210 [8]): 167%

NSc1ncnc2c1ncn2C1O[C@H](CO)[C@@H](O)[C@H]1O (stereo partly specified)
Activity (L1210 [11]): 97.82% | T/C (L1210 [12]): 149%

Nc1nc(S(N)(=O)=O)c2ncn(C3O[C@H](CO)[C@@H](O)[C@H]3O)c2n1 (stereo partly specified)
Activity (L1210 [5]): 92.4% | T/C (L1210 [17]): 128%

NSc1nc(N)nc2c1ncn2C1O[C@H](CO)[C@@H](O)[C@H]1O (stereo partly specified)
Activity (L1210 [3]): 99.84% | T/C (L1210 [4]): 170%

Nc1nc(S(N)(=O)=O)c2[nH]cnc2n1
Activity (L1210 [3]): 20.78% | T/C (L1210 [4]): 103%

NS(=O)(=O)c1ncnc2c1ncn2[C@@H]1O[C@H](CO)[C@@H](O)[C@H]1O
Activity (L1210 [7]): 98.36% | T/C (L1210 [8]): 147%
